# ChEMBL document CHEMBL1124794, “Synthesis, chemistry, and antineoplastic activity of alpha-halopyridinium salts: potential pyridone prodrugs of acylated vinylogous carbinolamine tumor inhibitors” (J Med Chem, 1990)
# Several values for one entry are separate records, joined by “and”; a condition that tells them apart may be missing. Equal entries are not always repeated.
# Columns and labels:
# [1] = Effect of pH on the hydrolysis of pyridinium Moity in 0.05 M buffer concentration at the pH 6.0; format: ADME
# How it was run: (§1)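 Pyridinium salt in 0.05 M phosphate buffer, pH 6.0–8.0 (set by pH meter), ionic strength 0.25 M, 25 °C. Decrease in the pyridinium UV absorbance maximum followed over time to give pseudo-first-order kobs and half-life.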
# [2] = Half life at the buffer concentration of 0.10 M.; format: ADME
# How it was run: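 α-Fluoropyridinium hydrolysis to pyridone in phosphate buffer at 0.02, 0.05 or 0.10 M, pH 6.5 or 8.0, ionic strength […] °C. Pyridinium UV absorbance maximum followed with time to give pseudo-first-order kobs and half-life.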
# [3] = Half life at the ionic strength 1.0 M NaCl; format: ADME
# How it was run: (§2)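 Pyridinium salt in 0.02 M phosphate buffer, pH 7.4, 25 °C, with NaCl varied 0.10–1.0 M. Loss of the pyridinium chromophore's UV absorbance maximum (conversion to pyridone) followed over time. Pseudo-first-order kobs and half-life derived from that decay.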
# [4] = In vivo activity against murine M5076 tumor system at the dose of 25 mg/kg, activity expressed as KE; format: functional, Mus musculus
# How it was run: (§3)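 M5076: ascitic fluid with ca. 10^6 cells inoculated ip into CD2F1 mice. Dosing started 24 h after inoculation and was then given every 4 days for four doses in total, from solutions or suspensions made fresh each day. Toxicity day survivors were scored on day 5. Body weight difference is day 14 minus day 1. %T/C is based on median survival time versus controls.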
# [5] = Half life at the ionic strength 0.50 M NaCl; format: ADME; how it was run: as §2
# [6] = Effect of pH on the hydrolysis of pyridinium Moity in 0.05 M buffer concentration at the pH 6.5; format: ADME; how it was run: as §1
# [7] = Effect of Ionic strength (0.10 M NaCl)on the hydrolysis of pyridinium Moity in 0.02 M buffer concentration, pH 7.4,25 degree C; format: ADME; how it was run: as §2
# L1210 [8] = experiment: In vivo activity against murine L1210 tumor system at the dose of 36 mg/kg, activity expressed as %T/C.; format: functional, Mus musculus
# How it was run: as §3, with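 “L1210 lymphocytic leukemia:” for “M5076:”, “injected” for “inoculated”, “repeated daily” for “then given every 4 days”, “five” for “four”, “5” for “14”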
# [9] = In vivo activity against murine M5076 tumor system at the dose of 100 mg/kg, activity expressed as %T/C.; format: functional, Mus musculus; how it was run: as §3
# [10] = Half life at the pH 9.0; format: ADME; details: buffer
# How it was run: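 Bis-carbamate hydrolysis in acetonitrile–water (1:1) with 0.05 M borate buffer (boric acid–NaOH), pH 9.0, ionic strength 0.136 adjusted with KCl, 25 °C, thermostated. Loss of the bis-carbamate peak area was tracked by HPLC. k_obs is the slope of ln(area0/areat) vs time. Values are averages of two determinations.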
# L1210 [11] = experiment: In vivo activity against murine L1210 tumor system at the dose of 21.6 mg/kg, activity expressed as body weight difference; T-C; format: functional, Mus musculus
# How it was run: as §3, with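 “L1210 lymphocytic leukemia:” for “M5076:”, “injected” for “inoculated”, “repeated daily” for “then given every 4 days”, “five” for “four”, “5” for “14”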
# [12] = In vivo activity against murine M5076 tumor system at the dose of 100 mg/kg, activity expressed as body weight difference; T-C; format: functional, Mus musculus; how it was run: as §3
Compound,K obs [1],T1/2 [2],half-life [3],KE [4],half-life [5],K obs [6],K obs [7],T/C (L1210 [8]),T/C [9],half-life [10],BWD (L1210 [11]),BWD [12]
CC(C)NC(=O)OCc1c(COC(=O)NC(C)C)c(-c2cc[n+](C)c(F)c2)n2c1CCC2.[I-],0.0044 min⁻¹,50.3 min and 19.25 min,99.1 min,-1.98,63.2 min,0.0153 min⁻¹,0.024 min⁻¹,–,–,–,–,–
CC(C)NC(=O)OCc1c(COC(=O)NC(C)C)c(-c2ccn(C)c(=O)c2)n2c1CCC2,–,–,–,–,–,–,–,135%,122%,54 min,-0.3 g,-1.3 g
